# Results of several laboratories.
# Lines come from different studies, so protocols differ.
# Cell line: HepG2
# Effect on: cell growth or viability
SMILES,assay,setting,IC50
COc1nc(NCc2cn(-c3ccc(C(=O)Nc4ccccc4)cc3)nn2)nc(OC)n1,MTT,72 h,1.48 µM
CN(C)c1cc(NC(=O)Cc2cncnc2)c(O)c2c1C[C@H]1C[C@H]3[C@H](N(C)C)C(O)=C(C(N)=O)C(=O)[C@@]3(O)C(O)=C1C2=O,ATP luminescence,72 h,84.8 µg/mL
COc1ccc(-c2cc(-c3cc(OC)ccc3OC)c3c(=O)n(C)c(=O)n(C)c3n2)cc1,MTT,48 h,16.4 µM
CN(C)c1cc(NC(=O)Cc2ccncn2)c(O)c2c1C[C@H]1C[C@H]3[C@H](N(C)C)C(O)=C(C(N)=O)C(=O)[C@@]3(O)C(O)=C1C2=O,ATP luminescence,72 h,> 200 µg/mL
COc1ccc2nc(N3CCOCC3)c(-c3cc(-c4cccc(O)c4)nc4[nH]nc(N)c34)cc2c1,MTT,72 h,0.087 µM
CN(C)c1cc(NC(=O)Cc2ccncc2)c(O)c2c1C[C@H]1C[C@H]3[C@H](N(C)C)C(O)=C(C(N)=O)C(=O)[C@@]3(O)C(O)=C1C2=O,ATP luminescence,72 h,> 200 µg/mL
Cc1ccc(-c2cc(-c3ccc(N(C)C)cc3)c3c(=O)n(C)c(=O)n(C)c3n2)cc1,MTT,48 h,14.4 µM
CN(C)c1cc(NC(=O)Cc2ccn(C)n2)c(O)c2c1C[C@H]1C[C@H]3[C@H](N(C)C)C(O)=C(C(N)=O)C(=O)[C@@]3(O)C(O)=C1C2=O,ATP luminescence,72 h,> 200 µg/mL
COc1ccc(-c2cc(-c3ccccc3Cl)c3c(=O)[nH]c(=O)[nH]c3n2)cc1,MTT,48 h,18.9 µM
COc1cccc2c1C(=O)c1c(O)c3c(c(O)c1C2=O)C[C@@](O)(C(=O)CO)C[C@@H]3O[C@H]1C[C@H](N)[C@H](O)[C@H](C)O1,MTT,24 h,4.5 µM
CN(C)c1cc(NC(=O)Cc2cccnn2)c(O)c2c1C[C@H]1C[C@H]3[C@H](N(C)C)C(O)=C(C(N)=O)C(=O)[C@@]3(O)C(O)=C1C2=O,ATP luminescence,72 h,> 200 µg/mL
Cc1ccc(-c2cc(-c3ccc(Cl)c(F)c3)c3c(=O)n(C)c(=O)n(C)c3n2)cc1,MTT,48 h,38.8 µM
C[C@H](CCC(=O)O)[C@H]1CC[C@H]2[C@@H]3CC[C@@H]4C[C@H](O)CC[C@]4(C)[C@H]3CC[C@]12C,MTT,72 h,52 µM
O=C(Cc1csc(NC(=O)c2cc3ccccc3[nH]2)n1)NO,MTT,24 h,67.9 µM
COc1ccc(-c2cc(-c3cccc(Br)c3)c3c(=O)n(C)c(=O)n(C)c3n2)cc1,MTT,48 h,12.4 µM
